This note sets out measurements from ChEMBL document CHEMBL4622843, “Synthesis, state-of-the-art NMR-binding and molecular modeling study of new benzimidazole core derivatives as Pin1 inhibitors: Targeting breast cancer” (Bioorg Med Chem, 2020).

Series [1] has as its system MCF7. Kind of series: Cytotoxicity against human MCF7 cells assessed as reduction in cell viability after 24 hrs by MTT assay. The note with it: MCF7, 24 h. In kind it is functional, cell-based. A general note: Formazan colour is commonly taken as a measure of viable cells.
In series [2] the test system is MCF7. Kind of series: Induction of apoptosis in human MCF7 cells assessed as necrotic cells at 10 mg/ml after 24 hrs by AnnexinV-FITC/propidium iodide staining based flow cytometry analysis (reference value: 0.44%). In kind it is functional. (In flow cytometry, cells or beads pass a laser one at a time.)
Series [3] relates to MCF7. Description: Induction of apoptosis in human MCF7 cells assessed as early apoptotic cells at 10 mg/ml after 24 hrs by AnnexinV-FITC/propidium iodide staining based flow cytometry analysis (reference value: 0.41%). In kind it is functional.
For series [4], the system named is MCF7. Kind of series: Cell cycle arrest in human MCF7 cells assessed as accumulation at PreG1 phase at 10 mg/ml after 24 hrs by Annexin V-FITC/propidium iodide staining based flow cytometry (reference value: 1.04%). In kind it is functional.
The test system of series [5] is MCF7. Description: Cell cycle arrest in human MCF7 cells assessed as accumulation at G2/M phase at 10 mg/ml after 24 hrs by Annexin V-FITC/propidium iodide staining based flow cytometry (reference value: 5.47%). In kind it is functional.
In series [6] the test system is MCF7. Kind of series: Cell cycle arrest in human MCF7 cells assessed as accumulation at S phase at 10 mg/ml after 24 hrs by Annexin V-FITC/propidium iodide staining based flow cytometry (reference value: 38.15%). In kind it is functional.
Series [7] has as its system MCF7. Description: Induction of apoptosis in human MCF7 cells assessed as late apoptotic cells at 10 mg/ml after 24 hrs by AnnexinV-FITC/propidium iodide staining based flow cytometry analysis (reference value: 0.19%). In kind it is functional.
Series [8] concerns MCF7. Kind of series: Cell cycle arrest in human MCF7 cells assessed as accumulation at G0/G1 phase at 10 mg/ml after 24 hrs by Annexin V-FITC/propidium iodide staining based flow cytometry (reference value: 56.38%). In kind it is functional.
A short description of series [9]: Solubility of the compound in 95% PBS buffer/5% DMSO. In kind it is physicochemical.
Series [10] has as its target Peptidyl-prolyl cis-trans isomerase NIMA-interacting 1 (Homo sapiens) (UniProt Q13526). Description: Binding affinity to recombinant human 15N-labelled N-terminal 6His-tagged Pin1 expressed in Escherichia coli BL21 (DE3) cells at 1:10 ratio of protein to compound by 2D 15N-1H HSQC NMR spectroscopy. The procedure, abridged: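 Pin1 and compound at a 1:10 protein:compound ratio, compound partially dissolved in 95% buffer/5% DMSO. A reference HSQC spectrum was recorded with DMSO only and compared with ligand-containing spectra.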

The source made the active and inactive calls. The rule behind the calls is not given here.

Peptidyl-prolyl cis-trans isomerase NIMA-interacting 1 (Homo sapiens), sequence (Q13526 whole entry): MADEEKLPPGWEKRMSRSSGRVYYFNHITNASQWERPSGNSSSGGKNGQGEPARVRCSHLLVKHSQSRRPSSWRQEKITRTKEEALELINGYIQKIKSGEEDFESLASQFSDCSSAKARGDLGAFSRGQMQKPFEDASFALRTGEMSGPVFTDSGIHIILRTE

For the molecule `CCN(CC)C(=S)SCc1nc2cc(Cl)c(Cl)cc2[nH]1`, the IC50 (as a rule, the concentration that gives 50% inhibition) with MCF7 [1] stood at 12.6 µM.

Consider `c1ccc2[nH]c(SCCCN3CCOCC3)nc2c1`, for which the IC50 in the series on MCF7 [1] came out at 82.9 µM.

For `COc1ccc(N2CCN(C(=S)SCc3nc4cc(C)c(C)cc4[nH]3)CC2)cc1`, the half-maximal inhibitory concentration (IC50) in the series on MCF7 [1] is 46 µM.

In the case of `CN1CCN(CCCSc2nc3cc(Cl)ccc3[nH]2)CC1`, the IC50 in the series on MCF7 [1] is 13.9 µM.

Consider `S=C(SCc1nc2cc(Cl)c(Cl)cc2[nH]1)N1CCCCC1`, for which the IC50 in the series on MCF7 [1] was found to be 42.8 µM.

For the molecule `CCOc1ccccc1N1CCN(CCCSc2nc3cc(Cl)ccc3[nH]2)CC1`, in the series with MCF7 [1], the IC50 came to 27.7 µM.

On to `ClCCCSc1nc2cc(Cl)ccc2[nH]1`, for which the concentration for half-maximal inhibition (IC50) in the series with MCF7 [1] amounted to 24.1 µM.

Regarding `CCOc1ccccc1N1CCN(C(=S)SCc2nc3cc(Cl)c(Cl)cc3[nH]2)CC1`, the IC50 in the series on MCF7 [1] was 16.2 µM.

`COc1ccc(N2CCN(C(=S)SCc3nc4cc(Cl)c(Cl)cc4[nH]3)CC2)cc1`: the half-maximal inhibitory concentration (IC50) with MCF7 [1] amounted to 19.9 µM.

With `CCOc1ccccc1N1CCN(C(=S)SCc2nc3cc(C)c(C)cc3[nH]2)CC1`, in the series with MCF7 [1], the IC50 stood at 5.58 µM. In addition, the Activity in the series with MCF7 [2] was found to be 2.91%; with MCF7 [3] it was 7.36%; in the series with MCF7 [4], 27.28%; in the series on MCF7 [5], 27.86%; in the series on MCF7 [6] it was 32.42%; in the series on MCF7 [7], 17.01%. In the series with MCF7 [8], the Activity is 39.72%.

As to `Clc1cccc(N2CCN(CCCSc3nc4cc(Cl)ccc4[nH]3)CC2)c1`, the IC50 in the series with MCF7 [1] came to 61.4 µM.

Turning to `CN1CCN(CCCSc2nc3ccccc3[nH]2)CC1`, in the series on MCF7 [1], the IC50 stood at 77.9 µM.

Regarding `COc1ccc(N2CCN(CCCSc3nc4cc(Cl)ccc4[nH]3)CC2)cc1`, the IC50 in the series on MCF7 [1] is 38.5 µM.

Take `COc1ccc(N2CCN(CCCSc3nc4ccccc4[nH]3)CC2)cc1`: in [9], the solubility result was “Soluble”. Moreover, the half-inhibitory concentration (IC50) in the series with MCF7 [1] came to 6.84 µM. The result in [10] was Active.

For the molecule `Clc1cccc(N2CCN(CCCSc3nc4ccccc4[nH]3)CC2)c1`, the IC50 in the series on MCF7 [1] came to 54.6 µM.

As for `S=C(SCc1nc2cc(Cl)c(Cl)cc2[nH]1)N1CCOCC1`, the solubility entry in series [9] was “Soluble”. Also, the half-inhibitory concentration (IC50) with MCF7 [1] turned out to be 5.7 µM. For the same molecule, the result in [10] was Active.

In the case of `CN1CCN(C(=S)SCc2nc3cc(Cl)c(Cl)cc3[nH]2)CC1`, in the series on MCF7 [1], the IC50 is 30.5 µM.

As to `CCOc1ccccc1N1CCN(CCCSc2nc3ccccc3[nH]2)CC1`, the IC50 in the series on MCF7 [1] was 32.7 µM.

As to `Cc1cc2nc(CSC(=S)N3CCCCC3)[nH]c2cc1C`, the solubility entry in [9] is recorded as “Soluble”. In addition, the half-maximal inhibitory concentration (IC50) in the series on MCF7 [1] is 9.55 µM. Further, the result in series [10] was Active.

For the molecule `c1ccc2[nH]c(SCCCN3CCNCC3)nc2c1`, the IC50 with MCF7 [1] is 91.7 µM.
